High-throughput results: PubChem BioAssay, several laboratories
The list is not random: actives were taken first. Their share in the collection is about 2.5%.
TRPC4 act: opens the mouse TRPC4 cation channel; Q9QUQ5; HEK293 TRPC4beta/mu-opioid, Fluo4 calcium fluorescence; hits give high values; B-score at 10 µM; 310,000 tested, 0.49% active;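 active means B-score above 5 SD of library B-scores, and initial fluorescence ratio not above library mean plus 5 SD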;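 further: positive B-score marks a calcium rise read as TRPC4 activation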
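Assay system: HEK293 stable line with TRPC4beta plus mu-opioid receptor; schedule: 45 min room-temperature Fluo4 loading, 110 s read; technique: kinetic Fluo4 calcium fluorescence; evaluation: integrated baseline-normalised fluorescence ratio, converted to per-well B score; controls: buffer (low) and maximal DAMGO (high)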
TRPC4 PAM: allosterically enhances the mouse TRPC4 cation channel. HEK293 TRPC4beta/mu-opioid, DAMGO EC20, Fluo-4 Ca2+ flux; hits give high values. B-score at 10 µM. 310,000 tested, 0.42% active;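 active means B-score of calcium response area above 5 SD of library B-scores, with initial fluorescence ratio within 5 SD of library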
Platelet DG rel: platelet dense granule release activity; human platelet-rich plasma, SFLLRN dense granule ATP release, luminescence; inhibition, %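 (compounds screened at 7.5 µM in platelet-rich plasma)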; 300,000 tested, 0.22% active;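 active means mean replicate score, as percent of positive control, at or above 50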
TRPC6 activator: activators of mouse TRPC6 channel; 310,000 tested, 0.13% active; HEK293-TRPC6 membrane potential dye fluorescence; hits give high values; B-score at 10 µM; Q61143;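 active means B-score of the integrated fluorescence ratio above library mean plus 3 SD, and starting fluorescence ratio within library mean plus 5 SD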;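 further: higher score means more depolarization so channel activation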
Target sequence (Q61143 whole entry, looked up): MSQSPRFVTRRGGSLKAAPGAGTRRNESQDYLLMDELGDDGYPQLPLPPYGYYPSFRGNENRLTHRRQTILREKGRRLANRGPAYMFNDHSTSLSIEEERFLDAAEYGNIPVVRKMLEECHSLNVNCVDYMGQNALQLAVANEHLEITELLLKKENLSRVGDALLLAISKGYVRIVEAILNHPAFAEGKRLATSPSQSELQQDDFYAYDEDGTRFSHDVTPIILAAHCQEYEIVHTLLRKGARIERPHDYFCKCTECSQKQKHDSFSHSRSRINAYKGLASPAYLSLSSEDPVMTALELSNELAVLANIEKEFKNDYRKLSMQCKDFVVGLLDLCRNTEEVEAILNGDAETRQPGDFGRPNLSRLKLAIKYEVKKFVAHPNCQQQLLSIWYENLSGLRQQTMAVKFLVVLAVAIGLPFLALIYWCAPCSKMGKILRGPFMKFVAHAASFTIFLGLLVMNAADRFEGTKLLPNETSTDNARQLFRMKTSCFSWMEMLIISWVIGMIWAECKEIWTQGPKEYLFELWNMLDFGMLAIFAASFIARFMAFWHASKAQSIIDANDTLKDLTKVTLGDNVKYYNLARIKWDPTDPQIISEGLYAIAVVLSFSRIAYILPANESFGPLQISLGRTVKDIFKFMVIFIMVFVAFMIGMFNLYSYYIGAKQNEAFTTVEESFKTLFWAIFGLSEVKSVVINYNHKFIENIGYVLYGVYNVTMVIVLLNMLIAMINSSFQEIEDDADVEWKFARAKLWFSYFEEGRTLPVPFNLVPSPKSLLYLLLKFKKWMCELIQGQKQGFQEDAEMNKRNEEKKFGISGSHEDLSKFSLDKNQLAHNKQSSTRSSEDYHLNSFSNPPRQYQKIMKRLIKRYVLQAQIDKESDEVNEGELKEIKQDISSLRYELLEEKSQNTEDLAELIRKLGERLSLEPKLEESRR
TRPC4 block: inhibitors of mouse TRPC4 channel; Q9QUQ5; B-score at 10 µM; 300,000 tested, 0.39% active; HEK293 TRPC4beta/mu-opioid, DAMGO-evoked Fluo4 calcium flux; hits give low values;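 active means B-score over 3 SD under the library average, no early fluorescence shift, positive overall ratio signal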
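Assay system: TRPC4beta/mu-opioid receptor HEK293 cell line; compound dosing: single concentration per test compound; detection: Fluo4 Ca2+ flux fluorescence; evaluation: per-well B score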
TRPC6 inhibitor: blocks the mouse TRPC6 cation channel. B-score at 10 µM. HEK293-TRPC6, membrane potential dye, ACh-evoked depolarization; hits give low values. AID 2553. 310,000 tested, 1.1% active;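 active means B-score under library mean minus 3 SD, initial fluorescence not abnormally high, positive integrated signal ratio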;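 further: B-score derived from integrated fluorescence ratio over the kinetic read; more negative B-score means stronger inhibition of depolarization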
Of the large screens only hits and unclear results are named; the others gave an inactive call.

O=C(CSc1nnc(NC(=O)c2ccc3c(c2)OCO3)s1)NCc1ccco1	TRPC4 PAM 11 (no result: Platelet DG rel)
Cc1ccc(CSc2nnc(-c3cccs3)n2C)cc1	none
O=C(N/N=C/c1c(O)ccc2ccccc12)c1cccc(C(F)(F)F)c1	TRPC4 PAM 12
C=CCn1c(-c2cc3cccc(OC)c3o2)n[nH]c1=S	none
CCN(CC)CC#CCC(O)(c1ccccc1)c1ccccc1	none
CN(C)c1ccc(CNCCC(Cc2ccccc2)c2ccco2)cc1 (configuration not stated)	TRPC4 act 46
Cc1ccccc1N(C(=O)c1snc(C(N)=O)c1N)C(C(=O)NCC1CCCO1)c1ccc(F)cc1 (configuration not stated)	TRPC4 block -6
CN1CCC(NC(=O)c2ccncc2)CC1	none
COc1ccc(-c2noc(N3CCC(C(=O)NCCCN4CCCC(C)C4)CC3)n2)cc1 (configuration not stated)	TRPC4 PAM 10
NC(=O)c1ccc(N2CCN(c3ncc(C(F)(F)F)cc3Cl)CC2)cc1	TRPC4 PAM 17
CCc1nc(NC(=O)Cc2csc(C)n2)sc1C(=O)OC	none
N=C(N)SCc1cn(-c2ccccc2)nc1-c1ccc(Br)cc1	TRPC4 act 71
C/C(=N\NC(=O)c1cccc(S(=O)(=O)N2CCCC2)c1)c1ccc(C)cc1	none
Cc1cc(=O)oc2c(C)c(OCC(=O)NC3CCN(Cc4ccccc4)CC3)ccc12	none
Cc1noc(/C=C/c2cccs2)c1S(=O)(=O)N1CCC(C(=O)NCCCN2CCCC(C)C2)CC1 (configuration not stated)	TRPC4 PAM 10
Oc1c(C=C2N=c3ccccc3=N2)sc(=S)n1-c1ccccc1	none
O=S(=O)(c1cc(Cl)c(Cl)cc1Cl)N1CCN2CCCC2C1 (configuration not stated)	TRPC4 act 67
Cc1ccc(S(=O)(=O)N2CCN(c3cc4c(cc3[N+](=O)[O-])n(C)c(=O)n4C)CC2)cc1	TRPC4 PAM 15
O=C(Nc1nc(N2C(=O)c3ccccc3C2=O)n(-c2ccccc2)n1)c1ccc(Cl)cc1	TRPC4 act 47, TRPC4 block -6 (no result: Platelet DG rel)
CCOc1nc2ccccc2cc1C=O	none
CCc1ccc(CNC(=O)c2ccc3c(c2)NC(=O)C(N2CCOCC2)S3)cc1 (configuration not stated)	none
CCS(=O)(=O)c1nc(S(=O)(=O)c2ccc(C)cc2)c(NCCCn2ccnc2)s1	none
CN(CCNC(=O)c1ccc(/C=N/O)nc1)Cc1ccccc1	TRPC4 PAM 22
COc1ccc(S(=O)(=O)NCC2CCCO2)c(Cl)c1Cl (configuration not stated)	none
CCOc1ccc(S(=O)(=O)N2CCN(C(=S)NC3CC3)CC2)cc1	TRPC4 PAM 18
COc1ccc(-c2cc(C#N)nc(N3CCNCC3)n2)cc1	TRPC4 act 129
COc1ccccc1C(=O)NNC1=C(C(=O)C(F)(F)F)CCC1	TRPC4 act 93
Cc1cc(N2CCCCCC2)nc2ccc(F)cc12	TRPC4 block -6
CCOC(=O)c1c(CN2CCN(C)CC2)n(-c2ccccc2)c2cc(Br)c(O)cc12	none
NC(=O)NCCN1CCN(c2ncc(C(F)(F)F)cc2Cl)CC1	TRPC4 PAM 15
CCCn1ncc(CN2CCC(CO)(CC3CCCCO3)CC2)c1C (configuration not stated)	none
CC(Sc1ccccc1)C(=O)Nc1ccccc1C(=O)N1CCOCC1 (configuration not stated)	Platelet DG rel inconclusive
CCOC(=O)C1NC(=O)CC1c1ccccc1 (configuration not stated)	none
NCC(c1ccccc1Cl)c1c[nH]c2ccccc12 (configuration not stated)	none
CC(=O)c1ccc(N2CCN(C(=O)c3ccc(Cn4c(=S)[nH]c5ccc(N6CCOCC6)cc5c4=O)cc3)CC2)cc1	TRPC4 PAM 14
COc1ccc(/C=C/CN2CCC(Oc3ccc(C(=O)N4CCCCC4)cc3)CC2)cc1	none
COC(C)(C)[C@]12CC(O)(c3ccccc3)ON1[C@H]1CCCCC1N2O (some centres not stated)	none
CC(c1ccccc1)n1c(N2CCN(C)CC2)nc2c1c(=O)[nH]c(=O)n2C (configuration not stated)	none
Oc1c(C(c2cccs2)N2CCOCC2)sc2ncnn12 (configuration not stated)	Platelet DG rel 55.5
COc1c2c(cc3c1C(CC(O)Cc1ccccc1)N(C)CC3)OCO2 (configuration not stated)	TRPC4 act 96
COc1ccc(NC(=O)N2CCc3ccccc32)cc1	Platelet DG rel 53
CC(C)[C@@H](CO)NC(=O)c1ccc2c3n(nc2c1)-c1ccccc1CO3	Platelet DG rel 75
O=S(=O)(c1cccc(Br)c1)N1CCN(CCc2ccccc2)CC1	none
COc1ccccc1NC(=O)Nc1ccccc1Br	none
CCc1nc2cccnc2n1-c1ccc(CC(=O)NC(C)CC)cc1 (configuration not stated)	none
O=C(O)c1cc(-c2cccc(Cl)c2)nc2nc(N3CCCCC3)sc12	none
COc1cc(/C=C2\C(C)=C(C#N)c3nc(N)c(C#N)c(C)c32)ccc1OCC(=O)O	none
O=C(CNC(=O)c1ccco1)OCC(=O)c1ccc([N+](=O)[O-])cc1	none
CCOc1ccccc1NC(=O)c1ccccc1-c1nc(-c2ccccc2OC)no1	none (no result: Platelet DG rel)
CCCN1CN(Cc2ccco2)c2nc3ccccc3n2C1	TRPC4 block -6
Cc1ccc(/C=C2\SC(=S)N(C(Cc3ccccc3)C(=O)O)C2=O)cc1 (configuration not stated)	TRPC4 block -8
Cc1ccc(-c2nc(CS(=O)CC(=O)NCCCN3CC(C)CC(C)C3)c(C)o2)cc1 (configuration not stated)	TRPC4 act 62, Platelet DG rel inconclusive
Cn1c(=O)c2c(nc(NCc3ccco3)n2C/C=C/c2ccccc2)n(C)c1=O	Platelet DG rel 74
CCOC(=O)C1C(=O)C=C(c2ccc(C)cc2)CC1c1cccc([N+](=O)[O-])c1 (configuration not stated)	TRPC4 PAM 24
COc1ccc(Cl)cc1S(=O)(=O)N1CCC(C(=O)N2CCOCC2)CC1	none
Cc1ccc(C(=O)c2c(NC(=O)c3cccnc3)sc3c2CCCC3)cc1	none
Cc1ccccc1N(C(=O)c1snc(C(N)=O)c1N)C(C(=O)NCC1CCCO1)c1ccc(N(C)C)cc1 (configuration not stated)	none
O=C(/C=C/c1ccc(O)c(O)c1)c1ccccc1O	Platelet DG rel 70.4
COc1cc(NC(=O)c2cc(CC(C)C)on2)c(OC)cc1Cl	TRPC4 PAM 10
O=C1CC(Sc2nnnn2-c2ccccc2)C(=O)N1c1cccc(Cl)c1 (configuration not stated)	Platelet DG rel 55
Cc1ccc(Cl)cc1NC(=O)CCC(=O)O	none
